Shown are actives, neighbours in structure and some others; about 1.8% of the full set was active somewhere.
MT1-MMP act inh – blockers of MT1-MMP proenzyme processing, primary screen, HT1080 RFP-PRO-GFP cells, GFP/RFP fluorescence; Matrix metalloproteinase-14 (Homo sapiens), P50281; GFP/RFP ratio fluorescence, overnight; percent of plate control window, DMSO zero; GFP/RFP ratio change, % at 20 µM; 360,000 compounds, 0.061% hits; AID 651647, 2012;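 active means GFP/RFP ratio change of at least 30% with cell ATP level not reduced by more than half and red fluorescence within 50% of control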
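Test system: HT1080 RFP-PRO-GFP cells; Benchmarks: DMSO and RFP-L50D-GFP cell wells; Timing: cells overnight before dosing, compound overnight, 37 °C, 5% CO2; Compound: one 20 µM compound dose with 1% DMSO; Read-out: GFP/RFP fluorescence ratio.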
SKN-1 inh – suppressors of acrylamide-induced Pgst-4::GFP reporter in worms, primary screen, SKN-1 inhibitor project, whole organism, uHTS, GFP/RFP fluorescence ratio, strain VP596; C. elegans VP596 Pgst-4::GFP/RFP ratio, 24 h; AID 624304, 2012; inhibition, % at 21.8 µM; 360,000 compounds, 0.49% hits;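 active means interference check ratio from 0.5 to 1.5 plus GFP to RFP signal ratio inhibition reaching or exceeding a fixed threshold, cut at about 30% in these data, passing the limit was not always enough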
DAGLB inhibitor – DAGLB lipase inhibitors, primary screen, biochemical, fluorescence, HTS. inhibition, % at 5.17 µM. HEK293T DAGLB membrane lysate, EnzChek fluorogenic substrate. 340,000 compounds, 0.059% hits; in the data active means inhibition above about 34%;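 further: 0% = enzyme with vehicle and 100% = wells lacking enzyme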
Target sequence (Q8NCG7 whole entry, looked up): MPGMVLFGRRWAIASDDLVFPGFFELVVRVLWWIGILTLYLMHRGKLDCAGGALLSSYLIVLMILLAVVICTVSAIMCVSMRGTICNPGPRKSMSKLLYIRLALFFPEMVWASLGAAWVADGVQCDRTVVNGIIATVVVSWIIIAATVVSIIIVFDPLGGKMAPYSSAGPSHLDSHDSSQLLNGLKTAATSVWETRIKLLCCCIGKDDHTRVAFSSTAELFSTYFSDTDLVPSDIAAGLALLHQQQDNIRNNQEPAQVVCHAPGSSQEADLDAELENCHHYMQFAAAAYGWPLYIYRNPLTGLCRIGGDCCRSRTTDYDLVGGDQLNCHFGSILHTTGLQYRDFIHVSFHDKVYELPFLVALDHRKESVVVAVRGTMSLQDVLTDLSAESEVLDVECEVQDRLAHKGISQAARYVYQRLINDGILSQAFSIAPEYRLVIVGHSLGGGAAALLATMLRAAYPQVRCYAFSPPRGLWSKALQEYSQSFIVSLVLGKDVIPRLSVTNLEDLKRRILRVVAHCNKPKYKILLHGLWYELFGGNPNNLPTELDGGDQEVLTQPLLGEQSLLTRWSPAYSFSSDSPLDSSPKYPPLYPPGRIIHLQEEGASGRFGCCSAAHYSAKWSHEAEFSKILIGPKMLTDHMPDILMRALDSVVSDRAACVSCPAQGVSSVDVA
Ecoli rRNA inh – reduced GFP signal of wild-type E. coli, primary screen, bacterial rRNA inhibitor project, GFP/RFP fluorescence, OD600, single point | E. coli WT GFP vs humanized-ribosome RFP mutants, 24 h; active compounds read low; DMSO median 0, no signal -100 | GFP signal change (wild-type ribosome), % (test concentration not listed) | 350,000 compounds, 1.6% hits | AID 720706, 2013;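 active means significant combined selectivity score with lowered wild-type GFP, culture density cut under 30%, mutant RFP and density less affected; inactive means any of these conditions unmet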
Cneo AK release – Cryptococcus neoformans cell lysis inducers, primary screen, AK release luminescence, single concentration | C. neoformans lysis, adenylate kinase release luminescence, 4 h; normalised: neutral wells 0, clomiphene wells 100 | lysis activity, % at 15 µM | 360,000 compounds, 0.2% hits | AID 651654, 2012;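 active means mean lysis activity across replicates of at least 80%, whatever share of replicates individually reach that level; inactive means mean lysis activity below 80%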
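Test system: log-phase Cryptococcus neoformans yeast cells. Input: 5 × 10^6 yeast cells/mL. Medium: fresh YPD growth medium. Doses: single dose. Incubation: static 4 h at 37 °C with compound, 1 h detection. Measured by: luminescent adenylate kinase detection reagent. Read-out: signal increase indicating cell lysis. Benchmarks: Clomiphene.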
hiPSC survival – enhancers of single-cell hiPSC survival, primary screen, ATPlite luminescence; 100% = ROCK inhibitor wells, 0% = DMSO; survival enhancement, % at 20 µM; 360,000 compounds, 0.044% hits; AID 602274, 2012; in the data active means survival enhancement above about 18%;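 further: cells exposed to compounds for 16 hours before the ATP read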
DAGLB confirm – DAGLB lipase inhibitors, retest, confirmation, biochemical, fluorescence, HEK293T membranes; shares compounds with DAGLB inhibitor; HEK293T DAGLB membrane lysate, EnzChek fluorogenic substrate; inhibition, % at 5.17 µM; 190 compounds, 73% hits;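 active means mean inhibition over triplicate wells above a set limit taken from the primary lipase screen, cut at about 34% in these data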;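 further: 0% = DAGLB with DMSO and 100% = wells lacking DAGLB enzyme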
MT1-MMP act val – MT1-MMP activation inhibitors, hit retest, confirmation, single concentration, fluorescence, HT1080 RFP-PRO-GFP cells. shares compounds with MT1-MMP act inh. GFP and RFP fluorescence ratio, overnight. inhibition, % at 20 µM. 200 compounds, 10% hits. AID 652235, 2013;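 active means inhibition of at least 50% in the primary cell screen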
Starred values were filed as active, the others as inactive.

How did O=c1[nH]nc(CNc2ccc(O)cc2)c2ccccc12 do in these assays?
MT1-MMP act inh: 49*; SKN-1 inh: 33; DAGLB inhibitor: 5; Cneo AK release: -2; hiPSC survival: 0; MT1-MMP act val: -2

What do the screens show for `Cc1cc2cc(CNS(=O)(=O)c3ccc4ccccc4c3)ccc2n1C`?
MT1-MMP act inh: 45*; SKN-1 inh: 54; DAGLB inhibitor: 10; Ecoli rRNA inh: -7; Cneo AK release: -3; hiPSC survival: -3; MT1-MMP act val: 6

What do the screens show for `COc1ccc(OCC(=O)NNc2c3ccccc3nc3ccccc23)cc1`?
MT1-MMP act inh: 35*; SKN-1 inh: -21; DAGLB inhibitor: 4; Cneo AK release: -11; hiPSC survival: 2; MT1-MMP act val: 32

Results for CNc1ccc(N=Nc2cccc3ncccc23)cc1 ?
MT1-MMP act inh: 16; SKN-1 inh: 11; DAGLB inhibitor: 34*; Cneo AK release: -12; hiPSC survival: -3; DAGLB confirm: 56*

What do the screens show for `CC(C)C[C@H]1COCc2cn(nn2)CC[C@H](Cc2cccc(Cl)c2)C(=O)N1`?
Ecoli rRNA inh: 0

How did COc1ccc(C(CNC(=O)c2c(C)nn(Cc3ccc(C)cc3)c2Cl)N2CCOCC2)cc1 (stereo not drawn) do in these assays?
MT1-MMP act inh: 32*; SKN-1 inh: -1; DAGLB inhibitor: -2; Ecoli rRNA inh: -14; Cneo AK release: 0; hiPSC survival: 0; MT1-MMP act val: 8

How did COc1cc(/C=C/C(=O)c2ccc3c(c2)OCCO3)cc(OC)c1OC do in these assays?
MT1-MMP act inh: 0; SKN-1 inh: 15; DAGLB inhibitor: -3; Ecoli rRNA inh: -8; Cneo AK release: 3; hiPSC survival: 1

How did CN1C(=O)c2cc(NC(=O)NC3CCCC3)ccc2OC[C@H]2O[C@H](CC(=O)NCC3CC3)CC[C@@H]21 do in these assays?
Ecoli rRNA inh: -1; Cneo AK release: -2

What do the screens show for `Cc1ccc(NS(=O)(=O)c2cc([N+](=O)[O-])ccc2NNC(=S)Nc2cccc(Cl)c2)c(C)c1`?
MT1-MMP act inh: 3; SKN-1 inh: 5; DAGLB inhibitor: 44*; hiPSC survival: 1; DAGLB confirm: 74*

How did COc1cc(C2CC(=O)c3c(O)cc(O)cc3O2)ccc1O (stereo not drawn) do in these assays?
MT1-MMP act inh: -3; SKN-1 inh: 4; DAGLB inhibitor: 1; Cneo AK release: -1; hiPSC survival: -1

How did CO[C@H]1CN(C)C(=O)c2cc(NC(=O)CC(F)(F)F)ccc2OC[C@@H](C)N(C(=O)c2ccccc2F)C[C@H]1C do in these assays?
Ecoli rRNA inh: 1

What do the screens show for `O=C1c2cccc(Cl)c2C(=O)c2c1cccc2N1CCCC1`?
MT1-MMP act inh: 46*; SKN-1 inh: 50; DAGLB inhibitor: 44*; Cneo AK release: -6; hiPSC survival: 1; DAGLB confirm: 64*; MT1-MMP act val: 16

How did Cc1ccc(-n2[nH]c(C)c(/C=N/Nc3ccc([N+](=O)[O-])cc3[N+](=O)[O-])c2=O)cc1C do in these assays?
MT1-MMP act inh: 17; SKN-1 inh: 6; DAGLB inhibitor: 39*; hiPSC survival: -1; DAGLB confirm: 48*

What do the screens show for `c1ccc(-c2cc3ccccc3cn2)cc1`?
MT1-MMP act inh: 0; SKN-1 inh: 18; DAGLB inhibitor: -8; Ecoli rRNA inh: 7; Cneo AK release: -5; hiPSC survival: -3

Results for O=Nc1c(-c2c(O)[nH]c3cc(Br)ccc23)[nH]c2ccccc12 ?
MT1-MMP act inh: 77*; SKN-1 inh: 23; DAGLB inhibitor: 47*; Ecoli rRNA inh: -17; Cneo AK release: 3; hiPSC survival: -4; DAGLB confirm: 59*; MT1-MMP act val: 70*

How did CC1CC(C)CN(C(=O)c2ccc3c(c2NCCO)C(=O)c2ccccc2C3=O)C1 (stereo not drawn) do in these assays?
MT1-MMP act inh: 60*; SKN-1 inh: 36*; DAGLB inhibitor: 44*; Cneo AK release: 0; hiPSC survival: 3; DAGLB confirm: 63*; MT1-MMP act val: 45

How did Nc1cc([N+](=O)[O-])cc2oc(-c3ccccc3)cc12 do in these assays?
MT1-MMP act inh: -27; SKN-1 inh: 17; DAGLB inhibitor: 37*; Ecoli rRNA inh: -4; Cneo AK release: 3; hiPSC survival: -1; DAGLB confirm: 37*

What do the screens show for `CCN(CC)CC(=O)Nc1sc(C)cc1C(=O)c1ccc(C)cc1`?
MT1-MMP act inh: -1; SKN-1 inh: 5; DAGLB inhibitor: -5; Ecoli rRNA inh: -13; Cneo AK release: 0; hiPSC survival: -1

Results for Cc1cc2cc(CNC(=O)Cc3ccc([N+](=O)[O-])cc3)ccc2n1C ?
MT1-MMP act inh: 42*; SKN-1 inh: 39*; DAGLB inhibitor: 6; Ecoli rRNA inh: 2; hiPSC survival: -2; MT1-MMP act val: 3

Results for O=C(NNc1c2ccccc2nc2ccccc12)c1ccccc1O ?
MT1-MMP act inh: 32*; SKN-1 inh: 9; DAGLB inhibitor: 48*; Ecoli rRNA inh: -4; Cneo AK release: -1; hiPSC survival: 2; DAGLB confirm: 82*; MT1-MMP act val: 39

Results for O=c1cc2oc3cc(O)c(O)cc3c(-c3ccccc3[N+](=O)[O-])c-2cc1O ?
MT1-MMP act inh: 41*; SKN-1 inh: -4; DAGLB inhibitor: 43*; Ecoli rRNA inh: -38; Cneo AK release: -6; hiPSC survival: 0; DAGLB confirm: 29; MT1-MMP act val: 51*

What do the screens show for `COC(=O)c1cc(-c2ccc(OC)cc2)n[nH]1`?
MT1-MMP act inh: 0; SKN-1 inh: 11; DAGLB inhibitor: -2; Ecoli rRNA inh: -2; Cneo AK release: 2; hiPSC survival: 0

High-throughput results: PubChem BioAssay, several laboratories
